Sampled rows, rich in hits. Any-hit rate of the full collection: about 2.4%.
APOBEC3G inh: inhibitors of human APOBEC3G DNA deaminase; Q9HC16; recombinant A3G, ssDNA deamination FAM/TAMRA fluorescence; inhibition, % at 20 µM; 330,000 tested, 0.28% active;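 active means inhibition of at least 40% at 20 µM, with no more than 30% in the related APOBEC3A deaminase screen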
PfG6PD inh: PfG6PD (Plasmodium falciparum) enzyme inhibition. PfGluPho enzyme, NADPH resazurin-diaphorase fluorescence. inhibition, % at 20 µM. 350,000 tested, 0.78% active. AID 504690;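 active means inhibition reaching at least a set limit at 20 µM in the primary screen, cut at about 59% in these data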
HKDC1 inh: inhibitors of human hexokinase HKDC1; inhibition, % at 20 µM; 340,000 tested, 0.16% active; recombinant HKDC1, G6PDH/diaphorase resazurin coupled fluorescence; Q2TB90; AID 493160;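 active means inhibition above about 35% when tested at 20 µM, limit read from the data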
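Assay system: in-house recombinant HK5 (HKDC1) enzyme. Input: HKDC1 at 5 µg/mL. Medium: Tris pH 8.0 buffer with MgCl2, Tween-20, BSA, BME. Dosing: single 20 µM dose. Schedule: 90 min reaction incubation at room temperature, dark. Signal: resazurin-to-resorufin fluorescence via G6PDH and diaphorase coupling, 525/613 nm. Controls: DMSO-enzyme wells negative, buffer-substituted wells positive.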
APOBEC3A inh: human APOBEC3A DNA deaminase inhibition | P31941 | recombinant A3A, FAM/TAMRA ssDNA deamination fluorescence | 330,000 tested, 0.41% active | inhibition, % at 20 µM;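 active means at least 40% inhibition at 20 µM here, with at most 30% in a related deaminase screen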
Target sequence (P31941 whole entry, looked up): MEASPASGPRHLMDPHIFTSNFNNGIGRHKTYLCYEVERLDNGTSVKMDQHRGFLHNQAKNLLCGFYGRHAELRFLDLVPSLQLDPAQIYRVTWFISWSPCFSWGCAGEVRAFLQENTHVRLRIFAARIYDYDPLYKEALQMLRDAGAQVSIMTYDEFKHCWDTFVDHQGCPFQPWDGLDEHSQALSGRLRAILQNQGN
UBC9 SUMO inh: inhibitors of human SUMOylation (UBC9). P63279. HTRF SUMOylation assay, SAE1/SAE2 + UBC9, in vitro. inhibition, % at 35 µM. 290,000 tested, 0.36% active; in the data active means inhibition above about 50%, passing the limit was not always enough
Target sequence (P63279 whole entry, looked up): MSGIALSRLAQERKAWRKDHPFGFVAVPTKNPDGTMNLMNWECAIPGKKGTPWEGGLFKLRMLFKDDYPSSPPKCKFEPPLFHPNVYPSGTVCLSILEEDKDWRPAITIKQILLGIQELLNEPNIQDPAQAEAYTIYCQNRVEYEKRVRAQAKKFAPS
PfM18AAP inh: blocks P. falciparum M18 aspartyl aminopeptidase; recombinant PfM18AAP, H-Glu-NHMec fluorogenic cleavage; inhibition, % at 7.35 µM; 290,000 tested, 1.2% active; AID 1822;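 active means inhibition above the campaign mean inhibition over all tested compounds plus 3 SD, cut at about 28% in these data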
A number is an active result.

What do the screens show for `O=C(O)Cc1sc(Nc2ccc(F)cc2)nc1-c1cccs1`?
APOBEC3G inh: inactive; PfG6PD inh: inactive; HKDC1 inh: inactive; APOBEC3A inh: inactive; UBC9 SUMO inh: inactive; PfM18AAP inh: 29.0

Results for Cc1ccc(-c2n[nH]c(=S)n2Cc2ccccc2)cc1 ?
APOBEC3G inh: inactive; PfG6PD inh: inactive; HKDC1 inh: inactive; APOBEC3A inh: inactive; UBC9 SUMO inh: inactive; PfM18AAP inh: inactive

What do the screens show for `Cn1c2ccccc2c(=O)c2ccc(C#CC3(N)CCCCC3)cc21`?
APOBEC3G inh: inactive; PfG6PD inh: inactive; HKDC1 inh: inactive; APOBEC3A inh: inactive; UBC9 SUMO inh: inactive; PfM18AAP inh: inactive

Results for Cc1ccc(S(=O)(=O)N(C(=O)c2ccncc2)c2ccc(OC(=O)c3ccncc3)c3ccccc23)c(C)c1 ?
APOBEC3G inh: inactive; PfG6PD inh: 73.2; HKDC1 inh: 38.2; APOBEC3A inh: inactive; UBC9 SUMO inh: inactive; PfM18AAP inh: inactive

What do the screens show for `FC(F)(F)c1cc(-c2cccs2)nc2cc(-c3ccccc3)nn12`?
APOBEC3G inh: inactive; PfG6PD inh: inactive; HKDC1 inh: inactive; APOBEC3A inh: inactive; UBC9 SUMO inh: inactive; PfM18AAP inh: inactive

Results for CCc1nc(SCC(=O)Nc2ccccc2OC)c2c(C)c(C)sc2n1 ?
APOBEC3G inh: inactive; PfG6PD inh: inactive; HKDC1 inh: inactive; APOBEC3A inh: inactive; UBC9 SUMO inh: inactive; PfM18AAP inh: inactive

Results for COc1cc(OC)cc(C(=O)NNc2nc3cc4c(cc3s2)OCO4)c1 ?
APOBEC3G inh: inactive; PfG6PD inh: inactive; HKDC1 inh: inactive; APOBEC3A inh: inactive; UBC9 SUMO inh: inactive; PfM18AAP inh: 31

Results for COc1cc(CNc2ccc3[nH]c(=O)[nH]c3c2)ccc1OCc1c(F)cccc1Cl ?
APOBEC3G inh: inactive; PfG6PD inh: inactive; HKDC1 inh: inactive; APOBEC3A inh: inactive; UBC9 SUMO inh: inactive; PfM18AAP inh: inactive

How did O=C(Nc1ccccc1-c1nc2ccccc2s1)c1cccnc1Cl do in these assays?
APOBEC3G inh: inactive; PfG6PD inh: inactive; HKDC1 inh: inactive; APOBEC3A inh: inactive; UBC9 SUMO inh: 58; PfM18AAP inh: inactive

What do the screens show for `CCN1C(N(C)CCc2c[nH]c3ccccc23)=N[C@@H](c2cccc(C(F)(F)F)c2)C(C(=O)OC)=C1C`?
APOBEC3G inh: inactive; PfG6PD inh: inactive; HKDC1 inh: inactive; APOBEC3A inh: inactive

How did Cc1onc(-c2ccccc2Cl)c1C(=O)Nc1ncn[nH]1 do in these assays?
APOBEC3G inh: inactive; PfG6PD inh: inactive; HKDC1 inh: inactive; APOBEC3A inh: inactive; UBC9 SUMO inh: inactive; PfM18AAP inh: 54

Results for O=C(CCS(=O)(=O)c1ccccc1)Nc1ccccc1N1CCOCC1 ?
APOBEC3G inh: inactive; PfG6PD inh: inactive; HKDC1 inh: inactive; APOBEC3A inh: inactive; UBC9 SUMO inh: inactive; PfM18AAP inh: inactive

Results for Cc1cc(NN)nc2ccc(Cl)cc12 ?
APOBEC3G inh: inactive; PfG6PD inh: inactive; HKDC1 inh: inactive; APOBEC3A inh: inactive; UBC9 SUMO inh: inactive; PfM18AAP inh: 31

Results for Cc1cc(C(=O)NNC(=S)NCc2ccccc2)no1 ?
APOBEC3G inh: inactive; PfG6PD inh: inactive; HKDC1 inh: inactive; APOBEC3A inh: inactive; UBC9 SUMO inh: inactive; PfM18AAP inh: inactive

What do the screens show for `Cc1ccc(S(=O)(=O)Nc2cc3c(C(=O)Nc4ccccc4)c(C)oc3c3ccccc23)cc1`?
APOBEC3G inh: inactive; PfG6PD inh: inactive; HKDC1 inh: inactive; APOBEC3A inh: inactive; UBC9 SUMO inh: inactive; PfM18AAP inh: inactive

Results for O=S(=O)(c1ccc(Cl)cc1Cl)n1ccc2cccnc21 ?
APOBEC3G inh: inactive; PfG6PD inh: inactive; HKDC1 inh: inactive; APOBEC3A inh: inactive; UBC9 SUMO inh: inactive; PfM18AAP inh: inactive

How did Cn1cccc1/C=N/NC(=O)c1sc2cc(Cl)ccc2c1Cl do in these assays?
APOBEC3G inh: inactive; APOBEC3A inh: inactive; UBC9 SUMO inh: 56; PfM18AAP inh: inactive

How did O=C(Nc1ccc(NC(=O)c2ccccc2Br)cc1)c1ccccc1 do in these assays?
APOBEC3G inh: inactive; PfG6PD inh: inactive; HKDC1 inh: inactive; APOBEC3A inh: inactive; UBC9 SUMO inh: inactive; PfM18AAP inh: inactive

What do the screens show for `COC(=O)c1c(NC(=O)C(C)C)sc(C(=O)N2CCOCC2)c1C`?
APOBEC3G inh: inactive; PfG6PD inh: inactive; HKDC1 inh: inactive; APOBEC3A inh: inactive; UBC9 SUMO inh: inactive; PfM18AAP inh: 31

Bioassay records as filed in PubChem.
